Assays:
[1] = target: C-C chemokine receptor type 2 (Homo sapiens) (UniProt P41597); assay: Inhibition of CCR2B (unknown origin) at 10 uM relative to control
[2] = target: T1, C-C chemokine receptor type 4 (Homo sapiens) (UniProt P51679); assay: Inhibition of CCR4 (unknown origin) at 10 uM relative to control
T1 sequence (whole entry): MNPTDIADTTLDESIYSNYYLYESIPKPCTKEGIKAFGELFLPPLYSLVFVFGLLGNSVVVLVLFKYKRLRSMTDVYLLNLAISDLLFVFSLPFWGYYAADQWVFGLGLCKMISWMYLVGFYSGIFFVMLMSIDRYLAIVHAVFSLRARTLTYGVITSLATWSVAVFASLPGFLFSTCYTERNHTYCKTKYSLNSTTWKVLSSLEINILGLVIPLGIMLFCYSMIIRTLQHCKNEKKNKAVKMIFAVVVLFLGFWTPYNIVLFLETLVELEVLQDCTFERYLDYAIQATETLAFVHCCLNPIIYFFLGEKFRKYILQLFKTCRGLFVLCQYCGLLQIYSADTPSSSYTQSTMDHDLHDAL

[3] = AUC (0 to infinity) in jugular pre-cannulated CRL Sprague-Dawley rat at 10 mg/kg, po; assay type: ADME, organism-based; set-up: dose 10 mg/kg, route oral, time infinity; conditions: plasma
[4] = Half life in human liver microsomes at 1 uM incubated for 3 mins prior to NADPH addition by LC-MS/MS analysis; assay type: ADME
Liver microsome [5] = assay: Intrinsic clearance in rat liver microsomes at 1 uM incubated for 3 mins prior to NADPH addition by LC-MS/MS analysis; assay type: ADME; conditions: 0.05 h
[6] = target: T2, C-C chemokine receptor type 1 (Homo sapiens) (UniProt P32246); assay: Inhibition of CCR1 (unknown origin) at 10 uM relative to control
T2 sequence (whole entry): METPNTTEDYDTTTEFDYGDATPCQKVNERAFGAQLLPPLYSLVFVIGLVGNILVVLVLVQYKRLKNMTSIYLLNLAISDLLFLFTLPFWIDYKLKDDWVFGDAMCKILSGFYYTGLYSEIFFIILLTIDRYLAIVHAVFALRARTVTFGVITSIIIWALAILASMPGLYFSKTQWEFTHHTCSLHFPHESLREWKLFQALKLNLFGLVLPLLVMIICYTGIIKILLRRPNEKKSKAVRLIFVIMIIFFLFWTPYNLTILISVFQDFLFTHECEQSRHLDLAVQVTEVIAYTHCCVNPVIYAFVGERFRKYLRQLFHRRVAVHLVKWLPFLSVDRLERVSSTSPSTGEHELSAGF

[7] = target: T3, C-X-C chemokine receptor type 5 (Homo sapiens) (UniProt P32302); assay: Inhibition of CXCR5 (unknown origin) at 10 uM relative to control
T3 sequence (whole entry): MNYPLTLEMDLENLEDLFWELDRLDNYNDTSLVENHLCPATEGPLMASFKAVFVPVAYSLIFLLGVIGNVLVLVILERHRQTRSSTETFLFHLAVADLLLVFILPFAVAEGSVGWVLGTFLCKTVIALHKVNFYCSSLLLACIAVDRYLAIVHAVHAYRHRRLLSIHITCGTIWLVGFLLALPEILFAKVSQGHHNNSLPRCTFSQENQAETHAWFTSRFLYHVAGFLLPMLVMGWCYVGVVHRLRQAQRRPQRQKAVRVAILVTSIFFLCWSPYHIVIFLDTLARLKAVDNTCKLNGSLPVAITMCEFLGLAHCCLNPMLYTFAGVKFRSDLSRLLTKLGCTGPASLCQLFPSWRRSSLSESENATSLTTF

[8] = Cytotoxicity against human PBMC assessed as cell viability by MTS assay; assay type: cell-based; conditions: read-out: TC50 (the source's name)
[9] = target: C-C chemokine receptor type 5 (Homo sapiens) (UniProt P51681); assay: Inhibition of CCR5 (unknown origin) at 10 uM relative to control
Chain of C-C chemokine receptor type 5 (Homo sapiens) (P51681 whole entry, looked up): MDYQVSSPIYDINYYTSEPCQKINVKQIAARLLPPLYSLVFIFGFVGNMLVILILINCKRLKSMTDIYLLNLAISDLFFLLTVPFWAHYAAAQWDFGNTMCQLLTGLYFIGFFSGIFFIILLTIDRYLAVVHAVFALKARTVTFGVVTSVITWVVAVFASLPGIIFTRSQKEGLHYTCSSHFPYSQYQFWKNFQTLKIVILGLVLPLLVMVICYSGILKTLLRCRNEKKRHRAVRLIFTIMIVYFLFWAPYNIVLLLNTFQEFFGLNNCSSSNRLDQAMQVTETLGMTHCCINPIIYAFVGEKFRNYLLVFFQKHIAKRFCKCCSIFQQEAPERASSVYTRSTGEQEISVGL

[10] = Oral bioavailability in jugular pre-cannulated CRL Sprague-Dawley rat at 10 mg/kg; assay type: ADME, organism-based; conditions: in vivo
Outline: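 Oral dosing by gavage at 10 mg/kg, with an i.v. arm at 2 mg/kg. Plasma AUC was calculated for each route, and F was obtained from the dose-normalised ratio of oral to i.v. AUC.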

[11] = Half life in mouse liver microsomes at 1 uM incubated for 3 mins prior to NADPH addition by LC-MS/MS analysis; assay type: ADME, Microsome
[12] = Plasma concentration in Harlan C57BL/6 mouse at 10 mg/kg, sc after 1 hr by LC/MS/MS analysis; assay type: ADME, organism-based; set-up: dose 10 mg/kg, route subcutaneous
Outline: (§1)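 Harlan mice were given a single subcutaneous dose at 5, 10 or 20 mg/kg. Blood was sampled at multiple time points over about 8 h, and each sample was used for both total circulating WBC count and plasma drug level. Counts and concentrations were plotted against time for each dose.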

[13] = AUC (0 to infinity) in jugular pre-cannulated Harlan Sprague-Dawley rat at 2 mg/kg, iv; assay type: ADME, organism-based; set-up: time infinity, dose 2 mg/kg, route intravenous; conditions: plasma
[14] = target: T4, C-C chemokine receptor type 6 (Homo sapiens) (UniProt P51684); assay: Inhibition of CCR6 (unknown origin) at 10 uM relative to control
T4 sequence (whole entry): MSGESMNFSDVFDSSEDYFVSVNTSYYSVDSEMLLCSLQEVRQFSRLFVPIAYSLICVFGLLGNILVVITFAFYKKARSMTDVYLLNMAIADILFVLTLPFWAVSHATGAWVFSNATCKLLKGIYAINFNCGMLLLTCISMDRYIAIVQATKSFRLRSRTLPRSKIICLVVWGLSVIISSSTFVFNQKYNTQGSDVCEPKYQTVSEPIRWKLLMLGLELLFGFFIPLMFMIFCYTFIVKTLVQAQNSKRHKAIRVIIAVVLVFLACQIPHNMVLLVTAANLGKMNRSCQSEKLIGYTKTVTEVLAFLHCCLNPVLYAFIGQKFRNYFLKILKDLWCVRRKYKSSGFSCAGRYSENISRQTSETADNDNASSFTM

[15] = Elimination half life in jugular pre-cannulated Harlan Sprague-Dawley rat at 2 mg/kg, iv; assay type: ADME, organism-based; set-up: dose 2 mg/kg, route intravenous; conditions: in vivo, read-out: beta t1/2 (converted)
[16] = target: C-C chemokine receptor type 8 (Homo sapiens) (UniProt P51685); assay: Inhibition of CCR8 (unknown origin) at 10 uM relative to control
Chain of C-C chemokine receptor type 8 (Homo sapiens) (P51685 whole entry): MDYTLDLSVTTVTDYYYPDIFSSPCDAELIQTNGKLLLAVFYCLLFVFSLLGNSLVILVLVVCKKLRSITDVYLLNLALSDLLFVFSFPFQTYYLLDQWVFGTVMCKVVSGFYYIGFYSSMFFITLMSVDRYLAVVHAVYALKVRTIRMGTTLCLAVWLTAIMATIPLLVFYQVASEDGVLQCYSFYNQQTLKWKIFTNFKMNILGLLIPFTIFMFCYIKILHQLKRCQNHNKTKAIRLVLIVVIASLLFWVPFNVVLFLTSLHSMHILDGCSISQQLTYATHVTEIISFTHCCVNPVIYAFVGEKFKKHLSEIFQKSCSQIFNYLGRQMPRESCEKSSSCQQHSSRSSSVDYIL

Mus musculus = assay: Induction of WBC mobilization in sc dosed Harlan C57BL/6 mouse after 1 to 8 hrs by LC/MS/MS analysis; assay type: functional, organism-based; outline: as §1
Liver microsome [17] = assay: Intrinsic clearance in human liver microsomes at 1 uM incubated for 3 mins prior to NADPH addition by LC-MS/MS analysis; assay type: ADME; conditions: 0.05 h
[18] = target: C-X-C chemokine receptor type 6 (Homo sapiens) (UniProt O00574); assay: Inhibition of CXCR6 (unknown origin) at 10 uM relative to control
Chain of C-X-C chemokine receptor type 6 (Homo sapiens) (O00574 whole entry, looked up): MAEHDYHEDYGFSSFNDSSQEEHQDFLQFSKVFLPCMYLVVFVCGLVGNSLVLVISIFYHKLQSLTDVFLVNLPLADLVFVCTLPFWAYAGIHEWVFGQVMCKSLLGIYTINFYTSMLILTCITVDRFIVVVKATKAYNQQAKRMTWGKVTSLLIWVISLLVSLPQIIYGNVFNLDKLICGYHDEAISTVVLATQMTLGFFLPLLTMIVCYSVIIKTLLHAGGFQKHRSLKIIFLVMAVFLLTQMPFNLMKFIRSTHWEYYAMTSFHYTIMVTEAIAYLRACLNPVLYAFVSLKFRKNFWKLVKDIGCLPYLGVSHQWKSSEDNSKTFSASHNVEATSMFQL

Chain of C-C chemokine receptor type 2 (Homo sapiens) (P41597 whole entry, looked up): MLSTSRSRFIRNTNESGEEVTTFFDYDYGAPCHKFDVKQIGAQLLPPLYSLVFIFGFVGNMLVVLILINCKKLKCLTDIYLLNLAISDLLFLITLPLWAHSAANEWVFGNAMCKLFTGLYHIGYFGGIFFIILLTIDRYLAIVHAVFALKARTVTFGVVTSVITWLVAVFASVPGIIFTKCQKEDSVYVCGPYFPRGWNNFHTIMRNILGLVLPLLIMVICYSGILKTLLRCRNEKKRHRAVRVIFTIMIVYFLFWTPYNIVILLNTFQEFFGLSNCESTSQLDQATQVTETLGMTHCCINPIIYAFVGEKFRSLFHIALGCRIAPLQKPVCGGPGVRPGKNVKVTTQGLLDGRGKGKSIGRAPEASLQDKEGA

inhibition [1]: < 10%
inhibition [2]: < 10%
AUC(0-inf) [3]: 0.328 µg·h/mL
half-life at 1 µM [4]: > 1 h
CLH (Liver microsome [5]): 35 µL/min/mg
inhibition [6]: < 10%
inhibition [7]: < 10%
inhibition [9]: < 10%
bioavailability [10]: 63%
half-life at 1 µM [11]: 0.367 h
concentration at 1 h [12]: 1.02 µg/mL
AUC(0-inf) [13]: 0.108 µg·h/mL
inhibition [14]: < 10%
half-life [15]: 1.2 h
inhibition [16]: < 10%
CLH (Liver microsome [17]): < 20 µL/min/mg
inhibition [18]: < 10%
SMILES: NCCCCN(C[C@H]1Cc2ccccc2CN1)[C@H]1CCCc2cccnc21
CC50 [8]: 47 µM
Activity (Mus musculus): Dose-dependent effect

From ChEMBL document CHEMBL3091329, “Discovery of tetrahydroisoquinoline-based CXCR4 antagonists” (ACS Med Chem Lett, 2013)
